From ChEMBL document CHEMBL1130259, “Nonsymmetrically substituted cyclic urea HIV protease inhibitors” (J Med Chem, 1997)

Legend:
[1] = Partition coefficient (logP) (HPLC); format: physicochemical; conditions: octanol/water
[2] = target: Human immunodeficiency virus type 1 protease (Human immunodeficiency virus 1, UniProt Q72874); experiment: Affinity against HIV protease
[3] = target: Human immunodeficiency virus type 1 protease (Human immunodeficiency virus 1) (UniProt Q72874)
[4] = Clearance of compound (5 mg/kg, intravenously), in dog plasma; format: ADME, organism-based, Canis lupus familiaris; conditions: iv
Outline: (§1)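 Female Beagle dogs given a 5.0 mg/kg intravenous dose. Formulation was 10.0 mg/mL in PEG400/water/EtOH (60/30/10), dosed at 0.5 mL/kg. Compound levels were measured in plasma by a method validated over 0.10–50.0 μg/mL.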

[5] = Maximum concentration (10 mg/kg, perorally) in plasma of dogs; format: ADME, organism-based, Canis lupus familiaris; set-up: dose 10 mg/kg, route oral; conditions: dog, po
Outline: (§2)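 Three female Beagle dogs were dosed orally at 10.0 mg/kg. The compound was given at 10.0 mg/mL in PEG400/water/EtOH (60/30/10) at 1.0 mL/kg. Plasma drug was quantified by a method validated in dog plasma over 0.10–50.0 μg/mL.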

[6] = Oral bioavailability in dog (dose 10 mg/kg); format: ADME, organism-based, Canis lupus familiaris; conditions: in vivo
Outline: (§3)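 Female Beagle dogs received either 10.0 mg/kg orally (three dogs; 10.0 mg/mL, 1.0 mL/kg) or 5.0 mg/kg intravenously (same formulation, 0.5 mL/kg). Vehicle was PEG400/water/EtOH (60/30/10). Plasma concentrations were assayed by a method validated over 0.10–50.0 μg/mL.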

[7] = Apparent volume of distribution of compound (5 mg/kg, intravenously) in dogs; format: ADME, organism-based, Canis lupus familiaris; conditions: dog, in vivo, iv, read-out: Vss; outline: as §1
[8] = Half life (10 mg/kg, perorally) […] in dogs; format: ADME, organism-based, Canis lupus familiaris; conditions: dog, in vivo; outline: as §2
[9] = Half life (5 mg/kg, intravenously) determined by administering intravenously in dogs; format: ADME, organism-based, Canis lupus familiaris; conditions: dog, in vivo, iv; outline: as §1
[10] = Maximum concentration in dog plasma; format: ADME, organism-based, Canis lupus familiaris; outline: as §3
[11] = Apparent volume of distribution of compound in dog plasma; format: ADME, organism-based, Canis lupus familiaris; conditions: read-out: Vss; outline: as §1
[12] = Half life determined by administering intravenously in dog; format: ADME, organism-based, Canis lupus familiaris; conditions: in vivo, iv; outline: as §1
Canis lupus familiaris = species: Canis lupus familiaris; experiment: Clearance of compound in dog plasma
[13] = Maximum concentration (10 mg/kg, orally) in plasma of dogs; format: ADME, organism-based, Canis lupus familiaris; set-up: dose 10 mg/kg, route oral; conditions: dog, po; outline: as §2
[14] = Half life (10 mg/kg, orally) […] in dog plasma; format: ADME, organism-based, Canis lupus familiaris; outline: as §2
[15] = Clearance (5 mg/kg, intravenously) in dog plasma; conditions: iv
[16] = Apparent volume of distribution of compound (5 mg/kg, intravenously) in dogs; conditions: dog, in vivo, iv, read-out: Vss
[17] = Half life (5 mg/kg, intravenously) determined by administering intravenously in dogs; conditions: dog, in vivo, iv
[18] = Clearance of compound in dog plasma; format: ADME, organism-based, Canis lupus familiaris; outline: as §1
[19] = Half life determined by administering intravenously in dog plasma; format: ADME, organism-based, Canis lupus familiaris; conditions: iv; outline: as §1
[20] = Maximum concentration (5 mg/kg, intravenously) in plasma of dogs; format: ADME, organism-based, Canis lupus familiaris; set-up: dose 5 mg/kg, route intravenous; conditions: dog, iv; outline: as §1

Row | SMILES | logP [1] | Ki [2] [nM] | IC90 [3] [nM] | further results
1 | CC(C)(C)NC(=O)c1cccc(CN2C(=O)N(Cc3cccc(N)c3)[C@H](Cc3ccccc3)[C@H](O)[C@@H](O)[C@H]2Cc2ccccc2)c1 | 5.28 | 0.41 | 114 | 
2 | Nc1cccc(CN2C(=O)N(Cc3cccc(C(=O)Nc4ncc[nH]4)c3)[C@H](Cc3ccccc3)[C@H](O)[C@@H](O)[C@H]2Cc2ccccc2)c1 | 3.39 | 0.012 | 26.2 | clearance [4]: 8.33 mL/min/kg; Cmax [5]: 900 ng/mL; bioavailability [6]: 68%; Vd [7]: 4 L/kg; half-life [8]: 10.3 h; half-life [9]: 5.6 h
3 | Cc1ccc(NC(=O)c2cccc(CN3C(=O)N(Cc4cccc(N)c4)[C@H](Cc4ccccc4)[C@H](O)[C@@H](O)[C@H]3Cc3ccccc3)c2)nc1 | 4.47 | 0.075 | 16.5 | 
4 | Cc1ccc(NC(=O)c2cccc(CN3C(=O)N(Cc4cccc(C(=O)Nc5ccc(C)cn5)c4)[C@H](Cc4ccccc4)[C@H](O)[C@@H](O)[C@H]3Cc3ccccc3)c2)nc1 |  |  | 3.1 | Cmax [10]: 100 ng/mL; Vd [11]: 4.5 L/kg; half-life [12]: 1 h; clearance (Canis lupus familiaris): 66.7 mL/min/kg
5 | Nc1cccc(CN2C(=O)N(Cc3cccc(N)c3)[C@H](Cc3ccccc3)[C@H](O)[C@@H](O)[C@H]2Cc2ccccc2)c1 [MOZENAVIR] | 3.17 | 0.31 |  | Cmax [13]: 6000 ng/mL; bioavailability [6]: 79.2%; half-life [14]: 2.5 h; clearance [15]: 3.33 mL/min/kg; Vd [16]: 1.3 L/kg; half-life [17]: 3.6 h
6 | N#CCNC(=O)c1cccc(CN2C(=O)N(Cc3cccc(C(=O)NCC(=O)O)c3)[C@H](Cc3ccccc3)[C@H](O)[C@@H](O)[C@H]2Cc2ccccc2)c1 | 2.44 | 0.024 | 741 | 
7 | CC(C)CN(C[C@@H](O)[C@H](Cc1ccccc1)NC(=O)O[C@H]1CCOC1)S(=O)(=O)c1ccc(N)cc1 |  |  | 46 | 
8 | COc1cc(CN2C(=O)N(Cc3cccc(C(=O)Nc4ccc(C)cn4)c3)[C@H](Cc3ccccc3)[C@H](O)[C@@H](O)[C@H]2Cc2ccccc2)cc(OC)c1 | 5.59 | 1.9 | 282 | 
9 | CC(C)(C)NC(=O)[C@@H]1CN(Cc2cccnc2)CCN1C[C@@H](O)C[C@@H](Cc1ccccc1)C(=O)N[C@H]1c2ccccc2C[C@H]1O |  |  | 50 | 
10 | COc1cc(CN2C(=O)N(Cc3cccc(C(=O)Nc4cccc(C)n4)c3)[C@H](Cc3ccccc3)[C@H](O)[C@@H](O)[C@H]2Cc2ccccc2)cc(OC)c1 | 5.69 | 0.7 | 282 | 
11 | COc1cccc(CN2C(=O)N(Cc3cccc(C(=O)Nc4cccc(C)n4)c3)[C@H](Cc3ccccc3)[C@H](O)[C@@H](O)[C@H]2Cc2ccccc2)c1 | 5.54 | 0.053 | 42.7 | 
12 | COc1cccc(CN2C(=O)N(Cc3cccc(C(=O)Nc4cnccn4)c3)[C@H](Cc3ccccc3)[C@H](O)[C@@H](O)[C@H]2Cc2ccccc2)c1 | 4.75 | 0.038 | 91.2 | 
13 | CC(C)(C)NC(=O)[C@@H]1C[C@@H]2CCCC[C@@H]2CN1C[C@@H](O)[C@H](Cc1ccccc1)NC(=O)[C@H](CC(N)=O)NC(=O)c1ccc2ccccc2n1 |  |  | 10.4 | 
14 | O=C(Nc1cnccn1)c1cccc(CN2C(=O)N(Cc3cccc(C(=O)Nc4cnccn4)c3)[C@H](Cc3ccccc3)[C@H](O)[C@@H](O)[C@H]2Cc2ccccc2)c1 |  |  | 3.5 | clearance [18]: 46.7 mL/min/kg; Cmax [10]: 400 ng/mL; Vd [11]: 3 L/kg; half-life [19]: 0.8 h
15 | COc1cccc(CN2C(=O)N(Cc3cccc(C(=O)Nc4ccc(C)cn4)c3)[C@H](Cc3ccccc3)[C@H](O)[C@@H](O)[C@H]2Cc2ccccc2)c1 | 5.51 | 0.069 | 41.6 | 
16 | O=C1N(Cc2ccc(CO)cc2)[C@H](Cc2ccccc2)[C@H](O)[C@@H](O)[C@@H](Cc2ccccc2)N1Cc1ccc(CO)cc1 [DMP-323] | 3.56 |  | 115 | 
17 | COc1cc(CN2C(=O)N(Cc3cccc(C(=O)Nc4ccccn4)c3)[C@H](Cc3ccccc3)[C@H](O)[C@@H](O)[C@H]2Cc2ccccc2)cc(OC)c1 | 5.2 | 0.86 | 129 | 
18 | COc1cccc(CN2C(=O)N(Cc3cccc(C(=O)Nc4ccccn4)c3)[C@H](Cc3ccccc3)[C@H](O)[C@@H](O)[C@H]2Cc2ccccc2)c1 | 5.06 | 0.047 | 30 | 
19 | O=C(Nc1ccccn1)c1cccc(CN2C(=O)N(Cc3cccc([N+](=O)[O-])c3)[C@H](Cc3ccccc3)[C@H](O)[C@@H](O)[C@H]2Cc2ccccc2)c1 | 5.05 | 0.096 | 97.5 | 
20 | Nc1cccc(CN2C(=O)N(Cc3cccc(C(=O)Nc4cnccn4)c3)[C@H](Cc3ccccc3)[C@H](O)[C@@H](O)[C@H]2Cc2ccccc2)c1 | 3.77 | 0.016 | 20.2 | 
21 | CC(C)c1nc(CN(C)C(=O)N[C@H](C(=O)N[C@@H](Cc2ccccc2)C[C@H](O)[C@H](Cc2ccccc2)NC(=O)OCc2cncs2)C(C)C)cs1 |  |  | 76 | 
22 | O=C(Nc1ccccn1)c1cccc(CN2C(=O)N(Cc3cccc(C(=O)Nc4ccccn4)c3)[C@H](Cc3ccccc3)[C@H](O)[C@@H](O)[C@H]2Cc2ccccc2)c1 |  |  | 2.8 | clearance [18]: 70 mL/min/kg; Cmax [10]: < 200 ng/mL; Vd [11]: 10.3 L/kg; half-life [19]: 1.1 h
23 | Nc1cccc(CN2C(=O)N(Cc3cccc(C(=O)Nc4nc5ccccc5[nH]4)c3)[C@H](Cc3ccccc3)[C@H](O)[C@@H](O)[C@H]2Cc2ccccc2)c1 | 4.95 | 0.023 | 13.2 | Cmax [20]: 5500 ng/mL; bioavailability [6]: 109%; half-life [9]: 1.5 h
24 | COc1cc(CN2C(=O)N(Cc3cccc(C(=O)Nc4cnccn4)c3)[C@H](Cc3ccccc3)[C@H](O)[C@@H](O)[C@H]2Cc2ccccc2)cc(OC)c1 | 4.84 | 2.51 | 743 | 
